Publication PMC5888399 (The FASEB Journal, 2017)
Where two headings read alike, the source gives them in different places. Marks after values point to notes of the source that are not given here.

Experiments:
[1] = Body weight, organ and muscle mass; assay type: in vivo, mouse
In short: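 mdx and WT mice given test compound in spring water (vehicle) ad libitum, targeting 10 or 50 mg/kg per day. Dose was calculated from weekly water volume per cage divided by animals and normalized to mean body weight. Body weight was tracked over 4 or 12 wk of treatment. Data are means ± sem. WT vs mdx vehicle was compared by unpaired t test; doses vs mdx vehicle by 1-way ANOVA with Dunnett's test.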

Oral bioavailability = assay type: in vivo; conditions: data not shown
creatine kinase (CK) = assay: CK serum levels; assay type: in vivo, mouse
In short: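 Serum was taken from blood drawn by cardiac puncture. CK was measured spectrophotometrically with a diagnostic kit. Mice received drinking-water dosing of 10 or 50 mg/kg per day, with spring water as vehicle.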

exercised mdx mice [2] = assay: Hindlimb grip strength; assay type: in vivo, mouse; conditions: 12 wk, AGA
In short: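 In the 12-wk phase 2 study at AGA, treadmill-exercised mice had hindlimb grip force measured weekly with a grip strength meter, at least 48 h after the last treadmill session. Dosing was via drinking water at 10 or 50 mg/kg per day, with spring water as vehicle.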

mdx EDL muscle fibers = assay type: in vivo, mouse; conditions: 4 wk
[3] = tested on: FDB muscle fibers of mdx mice; assay: Fura-2 microfluorescence, resting cytosolic Ca2+ in isolated FDB myofibers; assay type: in vivo, mouse; conditions: 4 wk
In short: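 FDB muscles were dissected after 4 wk of drinking-water dosing. Myofibers were isolated enzymatically in Ringer's with 0.8–1 mg/ml collagenase type XI-S for 45 min at 37°C, under constant agitation and O2 flux. Resting cytosolic Ca2+ was then measured by fura-2 microfluorescence (UNIBA).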

[4] = tested on: DIA and GC muscles of mdx mice; assay: Histologic evaluation; assay type: in vivo, mouse; conditions: for Change in % damaged, total damaged gastrocnemius (%) / CNFs in DIA / Change in % damaged, total damaged DIA (%): 12 wk; for Change in % damaged, total damaged gastrocnemius (%) / Change in % damaged, total damaged DIA (%): vs mdx vehicle; for CNFs in DIA: vehicle 72.3 ± 1.6
In short: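 Diaphragm and left gastrocnemius were frozen in isopentane cooled in N2 (AGA) or paraffin-fixed (UNIBA). Sections of 6–10 μm were H&E-stained. Scored items: inflammation, degeneration, regeneration, centronucleated and normal fibers, and total damaged area. Five random images were taken per section, with blinded analysis on at least 6 animals per group.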

exercised mdx mice [5] = assay: Forelimb grip strength; assay type: in vivo, mouse; conditions: for Percentage change in normalized forelimb grip strength: vs mdx vehicle
In short: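 Mice were treadmill-exercised to unmask the phenotype. Forelimb grip force was measured weekly with a grip strength meter, at least 48 h after the last treadmill session: at UNIBA in phase 1 (4 wk), and at UNIBA and AGA in phase 2 (12 wk). Values were normalized to body weight. Outputs were percentage change vs WT or mdx vehicle and recovery score relative to the WT–mdx difference.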

[6] = tested on: PKA-phosphorylated RyR channels in SR vesicles from either cardiac or skeletal muscles; assay: Calstabin rebinding to RyR channels in SR vesicles; assay type: binding; conditions: data not shown
EDL muscle of mdx mice = assay type: in vivo, mouse; conditions: for % change EDL twitch force: vs mdx vehicle
[7] = tested on: RyR1, FKB1α, UTRN, MIOG, FSTN, BNIP3, TGF-β, CYBB; assay: Real-time PCR gene expression in GC muscle; assay type: in vivo, mouse
In short: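 Total RNA was extracted from gastrocnemius (UNIBA) and reverse-transcribed at 25°C for 10 min, 42°C for 50 min and 70°C for 15 min. TaqMan real-time PCR used 8 ng cDNA per reaction, singleplex, in triplicate. Targets were RyR1, FKBP1α, utrophin, myogenin, follistatin, BNIP3, TGF-β and CYBB, normalized to GAPDH.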

Ca2+-dependent calpains = assay: Calpain activity in DIA muscle lysates; assay type: in vivo, mouse; conditions: treated groups, 4 wk, not significant
[8] = S48168 plasma and GC muscle levels; assay type: in vivo, mouse; conditions: for Skeletal muscle (GC) concentration (mean) / Plasma concentration (mean): AGA; for Plasma concentration (mean): 20–30 min after drinking water withdrawn; for concentration at 2 h: mdx, mouse, oral, UNIBA
In short: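 Drug levels in plasma and gastrocnemius were measured by LC-MS/MS (ESI+, PFP column) after protein precipitation on phospholipid-removal plates, with a stable-isotope-labelled internal standard. In phase 2, blood was collected 20–30 min (AGA) or 2 h (UNIBA) after drinking water was withdrawn, following 12 wk of dosing at 10 or 50 mg/kg per day.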

DIA muscle of mdx mice = assay type: in vivo, mouse
young mdx mice = conditions: short term (2 wk) treatment; cited from earlier work
[9] = 50 mg/kg per day, 4 wk, not significant

Q: Which “Heart mass normalized to body weight vs mdx vehicle” value ([1]; 10 mg/kg per day, 4 wk) does the source give for `COc1ccc2c(c1)CN(Cc1ccc(C(=O)O)cc1)CCS2` [S48168/ARM210] here?
A: lower normalized mean value

Q: And the “Quadriceps mass, absolute and normalized” value ([1]; 10 mg/kg per day, 12 wk, UNIBA)?
A: significant increase

Q: What about the “Liver mass normalized to body weight” value ([1]; 50 mg/kg per day, 12 wk, UNIBA, n = 8) of the same molecule?
A: 56.39 ± 2.61 g/g × 1000

Q: What about the “Mass of various skeletal muscles” value ([1]; 4 wk) of the same molecule?
A: no drug effect

Q: What about the “Body weight vs mdx vehicle” value ([1]; 10 or 50 mg/kg per day, 4 wk, phase 1) of the same molecule?
A: no changes in body weight

Q: What about the “Body weight vs mdx vehicle” value ([1]; 12 wk, UNIBA and AGA, any time point) of the same molecule?
A: no changes in body weight

Q: What about the Oral bioavailability (Oral bioavailability) of the same molecule?
A: good oral bioavailability

Q: And the CK level (creatine kinase (CK); 12 wk, UNIBA and AGA)?
A: no significant changes

Q: What about the “Serum level of CK vs mdx vehicle” value (creatine kinase (CK); either dosage, 4 wk) of the same molecule?
A: No significant change

Q: What about the “Normalized hindlimb grip strength” value (exercised mdx mice [2]; 50 mg/kg per day) of the same molecule?
A: statistically significant ameliorative effect

Q: And the “Absolute hindlimb grip strength vs mdx vehicle” value (exercised mdx mice [2]; treatment groups)?
A: no differences

Q: And the “Mechanical threshold: potential for fiber contraction, rheobase voltage” value (mdx EDL muscle fibers; 50 mg/kg per day, all durations of depolarizing pulses)?
A: significant shift in the potential for fiber contraction toward WT values

Q: What about the “Mechanical threshold: rheobase voltage” value (mdx EDL muscle fibers; printed 50 mg/kg per day) of the same molecule?
A: slight but nonsignificant effect

Q: What about the “Level of cytosolic Ca2+ vs mdx vehicle” value ([3]; 10 mg/kg per day) of the same molecule?
A: no difference

Q: And the “Reduction in cytosolic Ca2+ vs mdx vehicle myofibers” value ([3]; 50 mg/kg per day)?
A: 25%

Q: And the “Change in % damaged, total damaged gastrocnemius (%)” value ([4]; 10 mg/kg per day, AGA)?
A: 1%

Q: And the “CNFs in DIA” value ([4]; 10 mg/kg, UNIBA)?
A: 62.4 ± 2.9%

Q: What about the “Percentage of regenerating area in GC” value ([4]; 50 mg/kg per day, 4 wk) of the same molecule?
A: significant increases

Q: And the “Percentage of regeneration in DIA” value [4, 9]?
A: increase in the percentage of regeneration

Q: What about the “Percentage of total damage in DIA” value [4, 9] of the same molecule?
A: reduction in the percentage of total damage

Q: What about the “Percentage of total damage in GC” value ([4]; 50 mg/kg per day, 4 wk, significant) of the same molecule?
A: decreases

Q: And the “Change in % damaged, total damaged DIA (%)” value ([4]; 50 mg/kg per day, AGA)?
A: −10* %

Q: What about the “Change in % damaged, total damaged gastrocnemius (%)” value ([4]; 50 mg/kg per day, AGA) of the same molecule?
A: 5%

Q: What about the “Change in % damaged, total damaged DIA (%)” value ([4]; 50 mg/kg per day, UNIBA) of the same molecule?
A: −19%

Q: And the “CNFs in DIA” value ([4]; 50 mg/kg, UNIBA)?
A: 53.3 ± 2.5%

Q: What about the “Number of CNF vs normal fibers in DIA or GC” value ([4]; either dose, 4 wk) of the same molecule?
A: No marked differences

Q: And the “Normalized forelimb grip strength vs mdx vehicle” value (exercised mdx mice [5]; 10 mg/kg per day, 12 wk, AGA)?
A: no statistically significant effect

Q: And the “Recovery score, normalized forelimb force” value (exercised mdx mice [5]; 10 mg/kg, week 12, UNIBA)?
A: 35%

Q: And the Normalized forelimb force (exercised mdx mice [5]; 10 mg/kg, week 12, UNIBA, vehicle 4.06 ± 0.20)?
A: 5 ± 0.23 KGF/kg

Q: And the “Percentage change in normalized forelimb grip strength” value (exercised mdx mice [5]; 10 mg/kg/d, 12 wk, AGA)?
A: +3%

Q: What about the “Normalized forelimb grip strength” value (exercised mdx mice [5]; 50 mg/kg per day, 12 wk, AGA, vehicle 3.62 ± 0.14) of the same molecule?
A: 3.99 ± 0.15 KGF/kg

Q: What about the “Recovery score, absolute forelimb strength” value (exercised mdx mice [5]; 50 mg/kg per day, W4, phase 1 UNIBA) of the same molecule?
A: 70%

Q: What about the “Recovery score, normalized forelimb force” value (exercised mdx mice [5]; 50 mg/kg, week 12, UNIBA) of the same molecule?
A: 12%

Q: What about the “Percentage change in normalized forelimb grip strength” value (exercised mdx mice [5]; 50 mg/kg/d, 12 wk, AGA) of the same molecule?
A: +10** %

Q: What about the “Percentage change in normalized forelimb grip strength” value (exercised mdx mice [5]; 50 mg/kg/d, 12 wk, UNIBA) of the same molecule?
A: +8%

Q: And the “Calstabin binding to PKA-phosphorylated RyR channels” value [6]?
A: effectively re-establish calstabin binding

Q: And the “% change EDL twitch force” value (EDL muscle of mdx mice; 10 mg/kg per day, 12 wk, AGA)?
A: −2%

Q: What about the “% change EDL twitch force” value (EDL muscle of mdx mice; 10 mg/kg per day, 12 wk, UNIBA) of the same molecule?
A: −1%

Q: What about the “% change EDL twitch force” value (EDL muscle of mdx mice; 50 mg/kg per day, 12 wk, AGA) of the same molecule?
A: +6%

Q: And the EDL stiffness (EDL muscle of mdx mice; 50 mg/kg per day, 12 wk, UNIBA)?
A: slight but not significant amelioration

Q: And the “EDL fatigue-related decline in force and recovery from fatigue vs mdx vehicle” value (EDL muscle of mdx mice; 12 wk, data not shown)?
A: no differences

Q: And the “EDL muscle-contraction kinetics (time to peak, half relaxation time)” value (EDL muscle of mdx mice; 12 wk, data not shown)?
A: no effect

Q: And the “EDL muscle force (twitch and specific tetanic)” value (EDL muscle of mdx mice; both doses, 4 wk)?
A: no effect

Q: What about the “Force decrease in EDL muscle from eccentric contraction” value (EDL muscle of mdx mice; either dose, 12 wk, UNIBA) of the same molecule?
A: No protective effect

Q: What about the “BNIP3 gene expression level vs mdx vehicle” value ([7]; 50 mg/kg per day, 4 wk) of the same molecule?
A: trend toward an increase

Q: And the “Gene expression of RyR1 compared with WT mice” value ([7]; 50 mg/kg per day, 4 wk)?
A: significant increase

Q: What about the “Expression of RyR1, FKB1α, UTRN, MIOG, FSTN, TGF-β, or CYBB vs mdx vehicle” value ([7]; 10 or 50 mg/kg per day, 4 wk) of the same molecule?
A: No significant changes

Q: What about the “Expression level of RyR1, calstabin, or BNIP3” value ([7]; any dose, 12 wk) of the same molecule?
A: No significant changes

Q: What about the “Calpain activity in DIA” value (Ca2+-dependent calpains) of the same molecule?
A: trend toward a reduction

Q: And the “Skeletal muscle (GC) concentration (mean)” value ([8]; 10 mg/kg, 12 wk treatment)?
A: 0.552 µg/g

Q: What about the “Plasma concentration (mean)” value ([8]; 10 mg/kg, 12 wk treatment) of the same molecule?
A: 6125 ng/mL

Q: What about the “Skeletal muscle (GC) concentration (mean)” value ([8]; 50 mg/kg, 12 wk treatment) of the same molecule?
A: 1.716 µg/g

Q: What about the “Plasma concentration (mean)” value ([8]; 50 mg/kg, 12 wk treatment) of the same molecule?
A: 18775 ng/mL

Q: What about the concentration at 2 h ([8]; gastrocnemius (GC) skeletal muscle, 10 mg/kg, Skeletal muscle (GC) concentration (mean), 4 wk treatment) of the same molecule?
A: 151 ng/g

Q: And the concentration at 2 h ([8]; gastrocnemius (GC) skeletal muscle, 10 mg/kg, Skeletal muscle (GC) concentration (mean), 12 wk treatment)?
A: 123 ng/g

Q: And the concentration at 2 h ([8]; gastrocnemius (GC) skeletal muscle, 50 mg/kg, Skeletal muscle (GC) concentration (mean), 4 wk treatment)?
A: 512 ng/g

Q: What about the concentration at 2 h ([8]; gastrocnemius (GC) skeletal muscle, 50 mg/kg, Skeletal muscle (GC) concentration (mean), 12 wk treatment) of the same molecule?
A: 1160 ng/g

Q: And the concentration at 2 h ([8]; plasma, 10 mg/kg, Plasma concentration (mean), 10 mg/kg, 4 wk treatment, about 2 h after drinking water withdrawn)?
A: 881 ng/mL

Q: What about the concentration at 2 h ([8]; plasma, 50 mg/kg, Plasma concentration (mean), 50 mg/kg, 4 wk treatment, about 2 h after drinking water withdrawn) of the same molecule?
A: 3020 ng/mL

Q: What about the “% change DIA twitch force” value (DIA muscle of mdx mice; 10 mg/kg per day, 12 wk, UNIBA, vs mdx vehicle) of the same molecule?
A: +2%

Q: What about the “DIA specific tetanic force vs mdx vehicle” value (DIA muscle of mdx mice; 50 mg/kg per day, 4 wk) of the same molecule?
A: significantly higher

Q: What about the “DIA force–frequency relationship vs mdx vehicle” value (DIA muscle of mdx mice; 50 mg/kg per day, 4 wk, 120 and 140 Hz) of the same molecule?
A: significantly higher values

Q: And the “DIA fatigue and recovery from fatigue” value (DIA muscle of mdx mice; any dose level, 4 wk)?
A: no effect

Q: With `COc1ccc2c(c1)CN(C)CCS2` [S107] as the molecule, how does the “Muscle function in young mdx mice” value (young mdx mice) read?
A: improved muscle function
